Tests used:
Escherichia coli [1] = assay: Activity at Escherichia coli DXR assessed as ratio of Kcat to Km […] in presence of NADPH by Lineweaver-burk plot method
[2] = Inhibition of Escherichia coli His6-tagged DXR preincubated for 2 mins in presence of NADPH followed by DXP substrate addition
How it was run: (§1)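 Recombinant His-tagged DXR was assayed at 37°C in 50 mM Tris/HCl pH 7.5 with 3 mM MgCl2 and 2 mM DTT. The enzyme was pre-incubated for 2 min with NADPH and the inhibitor at a range of concentrations, then DXP was added to start the reaction and residual activity was measured. IC50 was read from a plot of percent residual activity versus log inhibitor concentration.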

Escherichia coli [3] = assay: Growth inhibition of Escherichia coli XL1 blue at 2 nmol/disc incubated overnight by paper disc diffusion method; assay type: functional
How it was run: (§2)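 Paper disc diffusion on E. coli XL1 Blue growing on LB-agar; 6 mm paper discs impregnated with test compound at the stated amount per disc; plates incubated overnight at 37°C, then growth inhibition read.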

[4] = Inhibition of Mycobacterium smegmatis His6-tagged DXR preincubated for 2 mins in presence of NADPH followed by DXP substrate addition; parameters: species or system Mycolicibacterium smegmatis; how it was run: as §1
Escherichia coli [5] = assay: Growth inhibition of Escherichia coli XL1 blue at 160 nmol/disc incubated overnight by paper disc diffusion method; assay type: functional
How it was run: (§3)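 Paper disc diffusion assay on E. coli XL1 Blue grown in LB agar. 6 mm paper discs were impregnated with the stated amount of compound, and plates were incubated overnight at 37°C.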

Escherichia coli [6] = assay: Growth inhibition of Escherichia coli XL1 blue at 80 nmol/disc incubated overnight by paper disc diffusion method; assay type: functional; how it was run: as §2
Escherichia coli [7] = assay: Growth inhibition of fosmidomycin resistant Escherichia coli incubated overnight by paper disc diffusion method; assay type: functional
Escherichia coli [8] = assay: Growth inhibition of Escherichia coli XL1 blue at 100 nmol/disc incubated overnight by paper disc diffusion method; assay type: functional; how it was run: as §3
Escherichia coli [9] = assay: Growth inhibition of Escherichia coli XL1 blue at 400 nmol/disc incubated overnight by paper disc diffusion method; assay type: functional; how it was run: as §2

| IC50 [2] [nM] | IC50 [4] [nM] | SMILES | other results |
| --- | --- | --- | --- |
|  |  | CC(=O)[C@@H](O)[C@H](O)CCP(=O)(O)O | kcat/Km (Escherichia coli [1]): 11700 M⁻¹ s⁻¹ |
| 342 | 2100 | O=CN(O)CCOP(=O)(O)O | diameter of the inhibition zone (DIZ) (Escherichia coli [5]): 24 mm |
|  |  | CC(=O)[C@@H](O)[C@H](O)COP(=O)(O)O | kcat/Km (Escherichia coli [1]): 412000 M⁻¹ s⁻¹ |
| 42 |  | O=CN(O)CCCP(=O)(O)O [FOSMIDOMYCIN] | diameter of the inhibition zone (DIZ) (Escherichia coli [3]): 34 mm |
| 46 | 233 | CN(O)C(=O)CCOP(=O)(O)O | diameter of the inhibition zone (DIZ) (Escherichia coli [5]): 20 mm |
| 77 | 279 | CC(=O)N(O)CCOP(=O)(O)O | diameter of the inhibition zone (DIZ) (Escherichia coli [8]): 27 mm |
| 2600 | 9200 | O=C(CCOP(=O)(O)O)NO | diameter of the inhibition zone (DIZ) (Escherichia coli [9]): <10 mm |

| SMILES | IC50 [2] [nM] | IC50 [4] [nM] | other results |
| --- | --- | --- | --- |
| CC(=O)N(O)CCCP(=O)(O)O [FR-900098] | 4 |  | diameter of the inhibition zone (DIZ) (Escherichia coli [3]): 32 mm |
| CN(O)C(=O)CCCP(=O)(O)O | 48 |  | diameter of the inhibition zone (DIZ) (Escherichia coli [6]): 30 mm; diameter of the inhibition zone (DIZ) (Escherichia coli [7]): 18 mm |
| O=C(CCCP(=O)(O)O)NO | 170 |  | diameter of the inhibition zone (DIZ) (Escherichia coli [9]): 12 mm |
